Compound activity: PubChem, Broad Institute
Hits are enriched below; roughly 2.9% of the tested compounds scored in any of these assays.
dFosB activator = mouse delta FosB homodimer activation. 340,000 tested, 0.99% active. AID 493131. purified delta FosB, TAMRA-CDK5 oligo fluorescence polarization; percent of positive-control signal above neutral wells. activation, % at 25 µM. P13346;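 active means mean activation above about 17%, with every replicate also reaching it, limit read from the data, passing the limit was not always enough; inconclusive means only one of the two conditions met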
Target sequence (P13346 whole entry, looked up): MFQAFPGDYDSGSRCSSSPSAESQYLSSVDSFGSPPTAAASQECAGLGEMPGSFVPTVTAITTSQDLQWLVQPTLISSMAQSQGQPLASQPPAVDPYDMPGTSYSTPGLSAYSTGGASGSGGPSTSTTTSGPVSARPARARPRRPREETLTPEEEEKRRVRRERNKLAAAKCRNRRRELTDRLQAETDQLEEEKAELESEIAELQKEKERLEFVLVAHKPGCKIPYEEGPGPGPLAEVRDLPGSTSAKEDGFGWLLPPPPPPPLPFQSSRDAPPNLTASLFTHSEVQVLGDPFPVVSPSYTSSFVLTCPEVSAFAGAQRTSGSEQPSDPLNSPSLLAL
GSIS activator = primary screen for activators of insulin secretion dependent on glucose, INS-1E cells, GLuc reporter luminescence | INS-1E GLuc reporter insulin secretion, 2-3 h | activation, % at 16.6 µM | 370,000 tested, 0.61% active | AID 743287;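 active means lowest replicate activation of at least 40%, so every replicate reaches that level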;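 further: 0% = median of neutral control wells and 100% = median of IBMX positive control wells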
PAX8 inh HTS = lowers PAX8-driven luciferase in RMG-I cells | RMG-I TPO-luciferase reporter, SteadyGlo, 24 h | inhibition, % at 12.6 µM | 360,000 tested, 1.2% active;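 active means mean replicate inhibition at least 60% with every replicate also reaching 60%; inconclusive means only one of the two criteria is met; inactive means mean below 60% and not all replicates reaching 60%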;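 further: luciferase light reporting Pax8 driven TPO promoter activity; plate controls were median of neutral control wells for no effect and mitoxantrone controls for full effect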
HIV Env fusion = blocks HIV Env-driven cell-cell fusion; HeLa-JRFL Env/CEM21 cell fusion, luciferase; inhibition, % at 12.3 µM; 360,000 tested, 1.1% active;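 active means mean replicate inhibition score of at least 50 and every replicate individually at or above 50; inconclusive means only one of the two criteria met; inactive means mean below 50 and not all replicates reaching 50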;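 further: 0% = plate neutral controls and 100% = maraviroc near 300 nM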
CDK5 p35 inh = CDK5/p35 (human) kinase inhibition | Q00535+Q15078 | Recombinant CDK5/p35, ADP-Glo luminescence, 60 min | inhibition, % at 10 µM | 330,000 tested, 0.01% active | AID 488839;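 active means highest replicate inhibition of at least 50% and at least 75% of replicates reaching 50%; inconclusive means only one of the two criteria met; inactive means both criteria failed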;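 further: plate controls were DMSO neutral control for no effect and GW8510 at 10 µM for full effect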
Cneo AK release = Cryptococcus neoformans lysis via adenylate kinase release | lysis activity, % at 15 µM | C. neoformans lysis, adenylate kinase release luminescence, 4 h; normalised: neutral wells 0, clomiphene wells 100 | AID 651654 | 360,000 tested, 0.2% active;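 active means mean lysis activity across replicates of at least 80%, whatever share of replicates individually reach that level; inactive means mean lysis activity below 80%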
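Material: C. neoformans cells; Schedule: 4 h static compound exposure, 37 °C, read 1 h post-reagent; Measured by: adenylate kinase release luminescence; Read-out: signal increase indicating cell lysis; Controls: Clomiphene as positive lysis control.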
An asterisk follows results filed as active; ? = inconclusive; . = no result shown; [ ] = another dose, or the depositor's remark.

SMILES	dFosB activator	GSIS activator	PAX8 inh HTS	HIV Env fusion	CDK5 p35 inh	Cneo AK release
COc1cccc(S(=O)(=O)N2C[C@@H](O)COC[C@@H]3O[C@@H](CC(=O)N4CCN(C)CC4)CC[C@H]32)c1	.	2	-15	.	.	-5
COc1ccc(NC(=O)N(C)C[C@@H]2Oc3c(NS(=O)(=O)c4cccs4)cccc3C(=O)N([C@@H](C)CO)C[C@H]2C)cc1	.	15	.	.	.	-2
COc1ccccc1Cc1c(-c2ccccc2)nc2c3ccccc3ccn12	.	14	15	-18	.	.
CNc1nc(N)c(C(=O)C(C)(C)C)s1	-11	47*	.	-41	-4	.
COc1ccc(CN(C)C[C@H]2Oc3ccc(NS(=O)(=O)c4ccc(F)cc4)cc3CC(=O)N([C@@H](C)CO)C[C@H]2C)cc1	.	-7	-3	.	.	1
O=c1c2ccccc2sn1-c1ccc(F)cc1	5	145*	-32	-28	3	-1
COc1cccc(/C=N/Nc2nccnc2Cl)c1O	-9	-2	?	-27	10	.
COc1ccc(C(C)NC(=O)c2ccc([N+](=O)[O-])cc2)cc1OC (stereo not given)	8	.	26	.	0	2
CC(C)C#Cc1cnc2c(c1)C(=O)N([C@H](C)CO)C[C@H](C)[C@@H](CN(C)Cc1ccccc1F)O2	.	3	.	23[16.7 µM]	.	11
C[C@H](CO)N1C[C@H](C)[C@@H](CN(C)C(=O)c2ccc(F)cc2)Oc2ncc(C#CC3CC3)cc2C1=O	.	6	.	4[16.7 µM]	.	-4
CN(C)C(=O)c1cccc(-c2ccc3c(c2)[C@H]2[C@H](CCN2C(=O)C2CCCC2)[C@@H](CO)N3)c1	.	1	.	.	.	.
COc1ccc(CNC(=O)N(C)C[C@@H]2OCc3ccccc3-c3c(n(C)c4ccccc34)C(=O)N([C@@H](C)CO)C[C@@H]2C)cc1	.	-12	-16	100*	.	.
Cc1cc(C)c2c(N)c3cccc(C)c3nc2n1	49*	.	-4	-196	-1	.
O=C(C[C@@H]1C=C[C@H](NC(=O)Nc2ccccc2)[C@H](CO)O1)NCc1cccc(F)c1	.	5	3	16[16.7 µM]	.	1
COc1ccccc1-c1cccc(-c2nc(C(=O)N3CCCCC3)cc3c2[C@@H](CCO)N([S@](=O)C(C)(C)C)C3)c1	.	-23	-7	2[16.7 µM]	.	3
O=C(Nc1ccccc1C(=O)NCc1ccco1)Nc1cccc2ccccc12	?	.	61*	2	0	.
CCN(CC)c1ccc(/C=N/Nc2nc(C)cc(=O)[nH]2)c(O)c1	-3	1	75*	6	0	.
CC(C)Nc1nc(Nc2ccc(C(N)=O)cc2)c2sccc2n1	.	70*	2	12	.	-9
COc1cc2c(cc1OC)C(Cc1ccc(O)cc1)NCC2 (stereo not given)	7	70*	-3	11	-1	0
O=C(N/N=C/c1cc(Cl)ccc1O)C(=O)Nc1ccccc1OC(F)(F)C(F)F	2	7	70*	-11	1	.
Cc1ccccc1Cn1c(C(=O)OC(C)C)cc2c1ccn2C	-17	.	14	54*	1	3
COc1cc(-c2noc(C)c2C#Cc2ccc(N)cc2)cc(OC)c1OC	-15	18	75*	-335	0	-1
c1ccc(COc2ccc(-c3cc4nc(NCCOc5ccccc5)ccn4n3)cc2)cc1	.	.	-11	43*	.	2
O=C(C[C@H]1CC[C@@H]2[C@H](COC[C@@H](O)CN2Cc2cccc(F)c2)O1)NCc1cccc(F)c1	.	-7	0	.	.	-4
CCN1[C@@H]2c3ccc(-c4cccc(F)c4)c(=O)n3C[C@@H]2[C@@H](CO)[C@@H]1C(=O)N[C@H](C)c1ccccc1	.	-2	.	.	.	6
SMILES	dFosB activator	GSIS activator	PAX8 inh HTS	HIV Env fusion	CDK5 p35 inh	Cneo AK release
Cc1cc2nc(-c3ccccc3)c(Cc3cccc(F)c3)n2c(C)c1Br	.	-2	22	74*	.	12
COc1ccccc1-c1cnc2c(c1)C(=O)N([C@H](C)CO)C[C@@H](C)[C@H](CN(C)C(=O)c1cccnc1)O2	.	-9	-6	8[16.7 µM]	.	.
C=CC(=O)Nc1cccc(Nc2nc(N[C@H]3CC[C@H](N(C)C)CC3)nc3c2ncn3C(C)C)c1	22*	.	.	.	83*	4
Cc1ccc(CNC(=O)C2CCN(S(=O)(=O)c3c(C)noc3/C=C/c3ccco3)CC2)cc1	-7	-29	83*	-1	0	2
CC(C)NC(=O)Nc1ccc2c(c1)C(=O)N([C@@H](C)CO)C[C@@H](C)[C@@H](CN(C)C(=O)NC1CCCCC1)OCCCC[C@H](C)O2	.	-1	-5	-5[16.7 µM]	.	92*
CCC(=O)N1C[C@H](O)COC[C@@H]2O[C@@H](CC(=O)NC)CC[C@H]21	.	8	-7	3[16.7 µM]	.	-2
CC1=CC(c2ccccc2)n2nc(NC(=O)CCC(=O)O)nc2N1 (stereo not given)	-6	65*	13	-6	-4	1
CO[C@@H]1CN(C)C(=O)c2ccc(NC(=O)Nc3ccc(Cl)cc3)cc2OC[C@H](C)NC[C@@H]1C	.	-8	.	.	.	.
O=C(Cc1ccccn1)NCC[C@@H]1CC[C@@H](NC(=O)Nc2ccccc2)[C@H](CO)O1	.	5	20	12[16.7 µM]	.	-1
O=[N+]([O-])c1ccc(/C=N/Nc2ccnc3cc(Cl)ccc23)o1	-5	-10	9	-45	1	4
COc1ccccc1-c1cc(C(=O)N/N=C/c2sccc2C)c2ccccc2n1	-6	.	.	.	1	0
